M5 antag – CHRM5 antagonism in calcium assay | P08912 | CHO-hM5 cells, Fluo-8 calcium fluorescence, ACh EC80 | inhibition, % at 3 µM | 0.59% of 360,000 active | AID 624040;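 active means inhibition above a per-plate cutoff, the mean of that plate's test compounds plus 3 SD, cut at about 27% in these data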;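 further: 0% = acetylcholine EC80 with DMSO and 100% = DMSO without agonist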
M4 antag – CHRM4 antagonism in calcium assay | 0.73% of 360,000 active | inhibition, % at 3 µM | CHO-hM4 cells, ACh EC80, Fluo-8 calcium fluorescence | P08173 | AID 624125;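 active means inhibition above its plate's cutoff, the mean inhibition of sample wells plus 3 SD, cut at about 27% in these data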;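 further: 0% = acetylcholine EC80 with DMSO and 100% = DMSO without agonist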
Target sequence (P08173 whole entry, looked up): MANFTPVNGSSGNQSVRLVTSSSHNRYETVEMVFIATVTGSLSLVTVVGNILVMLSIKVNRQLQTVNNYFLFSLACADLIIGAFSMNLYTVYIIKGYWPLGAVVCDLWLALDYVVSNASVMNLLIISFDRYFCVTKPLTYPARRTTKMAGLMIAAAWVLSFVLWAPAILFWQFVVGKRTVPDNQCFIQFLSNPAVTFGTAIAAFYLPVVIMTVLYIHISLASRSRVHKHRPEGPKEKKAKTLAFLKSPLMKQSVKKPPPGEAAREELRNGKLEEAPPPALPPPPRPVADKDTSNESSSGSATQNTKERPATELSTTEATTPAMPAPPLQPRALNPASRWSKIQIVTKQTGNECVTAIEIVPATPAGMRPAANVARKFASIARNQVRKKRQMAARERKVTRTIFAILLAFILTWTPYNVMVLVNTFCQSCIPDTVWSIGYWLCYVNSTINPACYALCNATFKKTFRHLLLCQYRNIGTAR
M4 PAM – potentiates acetylcholine response at human M4 receptor. P08173. AID 624126. 0.4% of 360,000 active. activation, % at 3 µM. CHO-K1 hM4/Gqi5, Fluo-8 calcium fluorescence, ACh EC20; 0% = ACh EC20, 100% = maximal ACh;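 active means activation above its plate's cutoff, the mean activation of sample wells plus 3 SD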
M5 ag – CHRM5 agonism in calcium assay; CHO-K1 hM5 cells, Fluo-8 calcium fluorescence; 0% DMSO wells, 100% maximal acetylcholine response; activation, % at 3 µM; P08912; 0.19% of 360,000 active;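 active means activation above the run's mean over test compounds plus 3 SD, cut at about 23% in these data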;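 further: signal is peak over basal fluorescence ratio across the kinetic read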
M5 PAM – potentiates acetylcholine response at human M5 receptor. P08912. CHO-K1 hM5, Fluo-8 calcium, ACh EC20 PAM; 0% = ACh EC20, 100% = ACh EC100. activation, % at 3 µM. 0.3% of 360,000 active. AID 624038;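 active means activation above the run cutoff, the mean activation of all test compounds plus 3 SD, cut at about 18% in these data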
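Assay system: CHO-K1 hM5 cells / Incubation: Fluo-8 loading 80 min at 37 °C plus 30 min room temperature / Technique: Fluo-8 calcium dye fluorescence, kinetic read / Repeats: single replicate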
M4 ag – agonists of human muscarinic M4 receptor (CHRM4); 0.14% of 360,000 active; activation, % at 3 µM; P08173; CHO-K1 hM4/Gqi5, Fluo-8 calcium fluorescence; vehicle 0%, full acetylcholine response 100%; AID 624127;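 active means activation above the run mean over all test wells plus 3 SD, cut at about 32% in these data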;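 further: peak over basal fluorescence ratio per well then scaled between controls; 0% = DMSO wells and 100% = acetylcholine at EC100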
* = called active by the depositor. A selection: hits, their analogues and other compounds. The true share with any hit is near 1.9%.

SMILES	M5 antag	M4 antag	M4 PAM	M5 ag	M5 PAM	M4 ag
CCN(CC)c1ccc2c(-c3ccc(S(=O)(=O)O)cc3S(=O)(=O)[O-])c3ccc(=[N+](CC)CC)cc-3oc2c1	8	17	-17	23	-8	78*
O=C1CCC(c2ccccc2)(C2CCN(Cc3ccccc3)CC2)C(=O)N1 (stereo unspecified)	99*	99*	-18	-1	-18	1
NNC1=N[C@H]2CS(=O)(=O)C[C@H]2S1	-2	-5	24*	-1	9	1
O=C(NCc1ccc(F)cc1)C1C2C=CC3(CN(Cc4cccnc4)C(=O)C13)O2 (stereo unspecified)	1	-8	28*	-3	-3	2
COc1ccc2oc(C(=O)Nc3nccs3)c(C)c2c1	0	-3	7	-4	6	1
CC(=O)c1ccc(NC(=S)NCc2ccc(Cl)cc2Cl)cc1	29*	18	-18	8	-25	18
CCc1cc(-c2n[nH]c(=S)n2-c2ccccc2C)cs1	-1	-16	31*	-5	7	-3
COc1cccc(NC(=O)Nc2cc(C(=O)NCC3CCCO3)ccc2N2CC3CC(C2)c2cccc(=O)n2C3)c1 (stereo unspecified)	13	3	6	-6	-2	1
COc1cc(N=C2C(=O)N3c4c(cccc42)C(C)=CC3(C)C)cc(OC)c1	-11	-17	10	27*	4	2
COc1cc(/C=N/NC(=O)CNC(=O)c2ccco2)ccc1O	27*	-1	3	-4	-11	1
C[C@]12c3[nH]c4ccccc4c3CCN1C(=O)C(CC(=O)NCCN1CCOCC1)C[C@@H]2C(=O)N1CCOCC1 (stereo partly specified)	0	-2	-1	1	-4	0
Cc1c2cc(O)c(=O)cc-2oc2cc(O)c(O)cc12	-4	3	20	-1	8	2
O=C1NCCc2c1[nH]c1c(Cl)ccc(Cl)c21	-7	-5	13	-8	21*	2
O=C(Nc1ccc(OC(F)F)cc1)Nc1cccc(C(F)(F)F)c1	37*	12	-19	5	-18	13
CC(=O)Nc1ccc(C(=O)OCC(=O)NCc2ccccc2)cc1	27*	1	-3	-1	-14	2
CCC(c1nnnn1-c1ccc(OC)cc1)N1CCN(C/C=C/c2ccccc2)CC1 (stereo unspecified)	14	-18	-5	-7	-17	6
Cc1cccc(CN2CCN(C3CN(Cc4cn(Cc5ccccc5C(F)(F)F)nn4)S(=O)(=O)C3)CC2)c1 (stereo unspecified)	-2	-5	-8	0	3	5
CCC(=O)c1ccc(OCC(O)CN2CCN(C(c3ccccc3)c3ccccc3)CC2)cc1 (stereo unspecified)	16	44*	-14	-6	-28	1
COC(=O)c1cc(NC(=O)Cn2c(=O)cnc3ccccc32)cc(C(=O)OC)c1	-7	-9	3	-4	20*	1
CCOC(=O)/C(=C\c1cccnc1)C(=O)c1cc(C(C)=O)c(Nc2ccccc2)s1	10	46*	-3	-5	1	5
CC(=O)NN1C(=O)c2ccc3c4c(ccc(c24)C1=O)C(=O)N(NC(C)=O)C3=O	-3	3	3	0	3	1
COC(=O)c1ccc(S(=O)(=O)c2ccc(Cl)cc2)c(N)c1	6	-4	-6	8	-12	7
CN(C)c1ccc(/C=C(\C#N)C(=O)c2ccccc2)cc1	40*	37*	-23	63*	-21	70*
CC(=NNC(=S)N1CCN(c2ccccn2)CC1)c1ccccn1	8	10	-6	4	-9	8
CC(C)NC(=O)C1(C)CCN1C(=O)c1ccccc1F (stereo unspecified)	2	3	1	-1	-2	0
SMILES	M5 antag	M4 antag	M4 PAM	M5 ag	M5 PAM	M4 ag
CCN(C(=O)CN1C(=O)NC(c2ccccc2)(c2ccc(C)c(C)c2)C1=O)C1CCS(=O)(=O)C1 (stereo unspecified)	-2	4	6	0	11	0
Cc1nnc(SCC(=O)N2N=C(c3ccc(Cl)cc3)CC2c2ccco2)[nH]c1=O (stereo unspecified)	2	-12	23*	-2	4	4
CC(=O)c1ccc(N2CCN(C(=O)c3ccc(Cl)c(NC4=NC5CS(=O)(=O)CC5S4)c3)CC2)cc1 (stereo unspecified)	29*	17	48*	-1	21*	16
Cc1noc(NS(=O)(=O)c2ccc(NC(=O)c3cccc(S(=O)(=O)Nc4ccccc4F)c3)cc2)c1C	0	-3	8	2	7	1
O=C(Nc1ccc(Cl)c(Cl)c1)Nc1cc(S(=O)(=O)N2CCOCC2)ccc1N1CCCC1	26	15	-8	3	-14	6
COc1ccc([N+](=O)[O-])cc1N(CC(=O)N1CCCC1)S(C)(=O)=O	0	-9	1	-2	4	1
CC(Sc1nn(-c2ccccc2)c(=S)s1)C(=O)NCC1CCCO1 (stereo unspecified)	7	-12	-3	-6	-4	1
COC(=O)[C@@]12C[C@@H](CC(=O)N3CCOCC3)C(=O)N(Cc3cccc4ccccc34)C1=CCC(C)(C)C2	10	17	7	4	-6	11
CCc1ccc(S(=O)(=O)Nc2c(C)nc3nc[nH]n3c2=O)cc1	4	-10	5	8	38*	2
Cc1ccccc1C(=O)N1CCN(c2ccc(NC(=O)CSc3ccc(Cl)cc3)cc2)CC1	21	27*	-11	4	-16	19
COCCCN1C(=O)C(CC(=O)NCCN2CCOCC2)CC(C(=O)N2CCCCCC2)=C1C (stereo unspecified)	-11	-4	2	2	2	1
CN(CC1COCCO1)C(=O)c1cc(COc2c(F)cccc2F)on1 (stereo unspecified)	0	2	23*	0	0	3
COCCNc1nc(NCc2ccccc2OC)c2sccc2n1	4	-16	-1	2	-10	14
Cc1nc2ccc(NC(=O)c3ccc(Cl)c(S(=O)(=O)N(C)c4ccccc4)c3)cc2s1	-2	-14	0	1	2	3
CCCc1nc2cc(C)c(Br)c(C)n2c1Cc1ccccc1OC	-1	-2	11	0	-2	-1
O=C(NCc1ccccn1)c1ccc(=O)oc1	-3	10	31*	1	1	1
OCCN1CCN(CCCN2c3ccccc3Sc3ccc(Cl)cc32)CC1	34*	98*	-17	-1	-19	2
O=C(CNC(=O)c1ccccc1F)OC1CCOC1=O (stereo unspecified)	4	10	4	5	3	1
CC1CCCC(C)N1C(=O)c1ccccc1Nc1ccc(SC(F)F)cc1 (stereo unspecified)	-6	-7	-2	-6	22*	-1
CCCCNC(=S)NCC(c1ccccc1)c1c[nH]c2ccccc12 (stereo unspecified)	18	0	-7	-7	-14	2
Cc1nc(CSc2ccccc2)cc(=O)[nH]1	-10	-13	0	-1	8	2
Cc1cc(C)c2c(N)c(C(=O)c3ccc(Cl)cc3)sc2n1	6	-2	28*	0	-6	11
Cc1cccc(C)c1C(=NCCCN(C)C)c1ccccc1	80*	38*	-18	-9	-18	2

Source: PubChem
